Measured values from different studies.
Compare with care: the assays were run in different laboratories.
Target: Serine/threonine-protein kinase TAO3 (TAOK3, Homo sapiens, UniProt Q9H2K8)
Sequence (Q9H2K8 1-898, as in one of the studies): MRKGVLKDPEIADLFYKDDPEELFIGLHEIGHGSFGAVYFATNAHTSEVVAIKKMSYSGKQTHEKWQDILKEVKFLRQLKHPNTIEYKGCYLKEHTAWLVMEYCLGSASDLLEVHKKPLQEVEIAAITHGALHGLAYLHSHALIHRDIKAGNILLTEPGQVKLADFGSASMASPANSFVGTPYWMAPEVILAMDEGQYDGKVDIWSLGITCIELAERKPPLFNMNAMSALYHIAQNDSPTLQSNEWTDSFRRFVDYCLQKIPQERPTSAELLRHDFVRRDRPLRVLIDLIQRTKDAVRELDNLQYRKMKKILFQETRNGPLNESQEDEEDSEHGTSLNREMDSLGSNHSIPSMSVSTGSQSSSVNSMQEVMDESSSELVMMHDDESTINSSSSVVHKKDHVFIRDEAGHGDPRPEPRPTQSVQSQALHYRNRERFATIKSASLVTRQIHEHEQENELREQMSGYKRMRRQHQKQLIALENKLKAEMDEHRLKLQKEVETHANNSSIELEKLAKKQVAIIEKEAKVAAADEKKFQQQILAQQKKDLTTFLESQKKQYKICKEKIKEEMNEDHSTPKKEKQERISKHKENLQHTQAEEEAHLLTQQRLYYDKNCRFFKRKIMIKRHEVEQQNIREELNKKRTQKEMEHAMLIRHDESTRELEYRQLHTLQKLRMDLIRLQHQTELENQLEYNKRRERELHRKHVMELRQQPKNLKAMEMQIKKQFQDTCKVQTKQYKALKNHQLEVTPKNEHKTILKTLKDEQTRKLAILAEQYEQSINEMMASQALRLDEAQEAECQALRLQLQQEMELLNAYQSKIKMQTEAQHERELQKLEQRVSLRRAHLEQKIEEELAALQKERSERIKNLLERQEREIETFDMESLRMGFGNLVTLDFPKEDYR

CN1CC(Oc2cnc(C#N)cc2-c2ccn3nc(NC(=O)C4CC4)cc3c2)C1 — inhibition (enzyme activity; inhibitor; 1 µM): -4%
COc1cc2c(Nc3ccc(Br)cc3F)ncnc2cc1OCC1CCN(C)CC1 — remaining signal (cell-free assay; 0.5 µM): 98.4%
O=C(Nc1cnn(-c2csc(C(=O)NC3COC3)c2)c1)Nc1c(F)cccc1Cl — remaining activity (enzyme activity; inhibitor; 5 µM): 90.2%
CC(=O)N1CCC(c2ccc(C(=O)NC3=NCCN3)cc2C(F)(F)F)CC1 — remaining binding (cell-free assay; competition with immobilised ligand; 1 µM): 87%
CNC(=O)c1cc(Oc2ccc(NC(=O)Nc3ccc(Cl)c(C(F)(F)F)c3)cc2)ccn1 — inhibition (enzyme activity; inhibitor; 0.3 µM): 77%
COCCOc1nc(-c2ccc(Cl)nc2)nc2c1CN(C(=O)c1ncn3ccccc13)CC2 — remaining binding (cell-free assay; competition with immobilised ligand; 0.1 µM): 100%
CCN(CC)CCNC(=O)c1c(C)[nH]c(/C=C2\C(=O)Nc3ccc(F)cc32)c1C — remaining signal (cell-free assay; 0.5 µM): 82.9%
O=C(O)c1cc(-c2ccc(C3CCNCC3)cc2)c2ccc(-c3ccc(C(F)(F)F)cc3)cc2c1 — remaining binding (cell-free assay; competition with immobilised ligand; 1 µM): 100%
Cc1ccc(C(=O)Nc2ccc(CN3CCN(C)CC3)c(C(F)(F)F)c2)cc1C#Cc1cnc2cccnn12 — remaining activity (enzyme activity; inhibitor; 23.5 nM): 28%
Cc1ccc(Nc2nccc(N(C)c3ccc4c(C)n(C)nc4c3)n2)cc1S(N)(=O)=O — inhibition (enzyme activity; inhibitor; 0.3 µM): 60%
Clc1ccc(Nc2nnc(Cc3ccncc3)c3ccccc23)cc1 — remaining signal (cell-free assay; 0.5 µM): 99.9%
CC1=C(C#N)C(c2ccc3c(c2)c(NC(=O)c2ccccc2C)nn3C)C(C#N)=C(C)N1 — remaining binding (cell-free assay; competition with immobilised ligand; 1 µM): 80%
CC(C)(C)c1nc2c(s1)c1nc(N)ncc1c1ccc(NS(=O)(=O)c3c(F)cccc3F)c(F)c12 — remaining activity (enzyme activity; inhibitor; radiometric; 1 µM): 87%
COc1cc(-c2cc(-c3ccc(N4CCNCC4)cc3)cnc2C)cc(OC)c1OC — inhibition (enzyme activity; inhibitor; 1 µM): 3%
CC(C)(O)[C@H]1CC[C@H](Nc2ccc3ncc(-c4cccc(C(F)(F)F)c4)n3n2)CC1 — remaining activity (enzyme activity; inhibitor; 1 µM): 75.1%
CS(=O)(=O)CCNCc1ccc(-c2ccc3ncnc(Nc4ccc(OCc5cccc(F)c5)c(Cl)c4)c3c2)o1 — remaining signal (cell-free assay; 0.5 µM): 101%
CCC(=N\O)/C(C)=C/c1ccc(F)cc1 — remaining binding (cell-free assay; competition with immobilised ligand; 1 µM): 86%
COc1cc2c(N3CCN(C(=O)Nc4ccc(OC(C)C)cc4)CC3)ncnc2cc1OCCCN1CCCCC1 — remaining signal (cell-free assay; 0.5 µM): 96.8%
Cc1nccc(COC(=O)N2C[C@@H]3[C@@H](CNC(=O)c4ccc5[nH]nnc5c4)[C@@H]3C2)n1 — remaining binding (cell-free assay; competition with immobilised ligand; 1 µM): 83%
CCCS(=O)(=O)Nc1ccc(F)c(C(=O)c2c[nH]c3ncc(-c4ccc(Cl)cc4)cc23)c1F — inhibition (enzyme activity; inhibitor; 1 µM): < 10%
Cc1cnc(NC2CCOCC2)nc1-n1cnc(C(=O)NC(CN)c2cc(F)cc(Cl)c2)c1 (stereo not shown) — remaining activity (enzyme activity; inhibitor; radiometric; 1 µM): 89%
O=C(Nc1ccc(Oc2ccc(F)cc2)cc1)N1CCc2ncccc2[C@H]1c1ccc(F)cc1 — remaining binding (cell-free assay; competition with immobilised ligand; 1 µM): 92%
